According to PMC5109833 (Journal of medicinal chemistry, 2015):
Read-outs that look alike come from different tables or passages of the source. Peptide text beside a SMILES is read from it.

Key:
STAT6 (SH2 domain) = molecular target: T1, STAT6 (SH2 domain) (Homo sapiens, UniProt P42226); assay: Fluorescence polarization assay of affinity for STAT6; type: binding
T1 sequence (P42226 517-632 limits assumed): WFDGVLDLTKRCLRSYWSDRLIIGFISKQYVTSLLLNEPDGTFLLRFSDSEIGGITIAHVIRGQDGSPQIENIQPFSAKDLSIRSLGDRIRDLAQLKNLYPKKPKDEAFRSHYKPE

[1] = test system: pSTAT6 (Tyr641) in Beas-2B cells; assay: Inhibition of STAT6 Tyr641 phosphorylation in intact Beas-2B cells; type: cell-based, human; details: for pSTAT6 inhibition potency (in words): IL-4, Figure 4B
How it was run: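 Beas-2B cells seeded at 3.0 × 10^5 cells/well the day before. Prodrug added from DMSO stocks (5–10 μM stock) for 2 h, then IL-4 2 ng/mL for 1 h. Cells washed in cold PBS, lysed with PMSF, and protein measured by Lowry. 15–30 µg run on 10% SDS-PAGE and probed for pSTAT6 Tyr641 with ECL detection, then stripped and reprobed for total STAT6. Bands quantified densitometrically.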

Beas-2B cells = assay: Beas-2B cell viability/proliferation, MTS assay, 72 h; type: cell-based, human; details: 72 h exposure
How it was run: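 Beas-2B cells seeded at 2000 cells/well. Test compound made as 10 mM DMSO stock, serially diluted in DMSO, and equal amounts of each dilution added. Incubation at 37 °C for 72 h. Medium then replaced with 1:5 MTS/PBS for a further 1 h. Viable cells estimated from optical density at 490 nm.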

pAkt in MDA-MB-468 cells = assay: Inhibition of EGF-stimulated pAkt in MDA-MB-468 cells; type: cell-based, human; details: serum starved MDA-MB-468, EGF
[2] = test system: CCL26 (eotaxin-3) mRNA in Beas-2B cells; assay: Inhibition of IL-13 stimulated CCL26; type: cell-based, human; details: IL-13, 100 nM
How it was run: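 Beas-2B cells plated at 4 × 10^5 cells/well and held overnight in complete medium, then serum-starved 2 h. Pretreated with test compound 2 h, then stimulated with IL-13 overnight in serum-free medium. RNA extracted with Trizol and reverse transcribed. CCL26 quantified relative to β-actin by TaqMan real-time PCR.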

[3] = test system: pSTAT5 in CD4+ T lymphocytes; type: cell-based; details: primary mouse CD4+ T lymphocytes
How it was run: (§1)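 CD4+ T cells magnetically sorted from C57BL/6J mice. Activated on plate-bound anti-CD3 and/or anti-CD28 with IL-2 or IL-4 for 15 min. Lysed in kinase lysis buffer with protease inhibitors, 10 mM NaF and 1 mM Na3VO4. Protein equalised by Bradford, then immunoblotted for phospho-STAT5 Tyr694/STAT5 or phospho-STAT6 Tyr641/STAT6.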

[4] = test system: pSTAT6 (Tyr641) in Beas-2B cells; details: IL-4 and IL-13 stimulated; cited from earlier work
[5] = test system: pSTAT6 in CD4+ T lymphocytes; type: cell-based; details: primary mouse CD4+ T lymphocytes, Figure S2
How it was run: as §1

CC[C@H](C)[C@H](NC(=O)[C@H](CC(C)C)NC(=O)[C@H](CC(=O)O)NC(=O)[C@H](CCC(N)=O)NC(=O)[C@H](Cc1ccccc1)NC(=O)[C@@H]1CCCN1C(=O)[C@H](CCCCN)NC(=O)[C@H](Cc1ccc(OP(=O)(O)O)cc1)NC(C)=O)C(N)=O [compound 1, Ac-pTyr-Lys-Pro-Phe-Gln-Asp-Leu-Ile-NH2] (HELM PEPTIDE1{[ac].[O=C([C@H](Cc1ccc(OP(=O)(O)O)cc1)N[*:1])[*:2]].K.P.F.Q.D.L.I.[am]}$$$$V2.0)
IC50 (STAT6 (SH2 domain)): 2000 nM

C/C(=C\C(=O)N[C@H](C(=O)N1CCC[C@H]1C(=O)N(C)c1ccccc1)C(C)(C)C)c1ccc(C(F)(F)P(=O)(OCOC(=O)C(C)(C)C)OCOC(=O)C(C)(C)C)cc1 [compound 31]
pSTAT6 inhibition potency (in words) [1]: retains potency
cell viability (in words) (Beas-2B cells): nearly identical to that of 29
inhibition of pAkt at 5 µM (pAkt in MDA-MB-468 cells): mild inhibition
inhibition of CCL26 mRNA expression at 100 nM [2]: > 50%
inhibition of IL-2 mediated STAT5 phosphorylation [3]: robust inhibition

CC(C)(C)C(=O)OCOP(=O)(OCOC(=O)C(C)(C)C)C(F)(F)c1ccc(/C=C/C(=O)N[C@H](C(=O)N2CCC[C@H]2C(=O)N(c2ccccc2)c2ccccc2)C(C)(C)C)cc1 [compound 28]
concentration giving complete inhibition of pSTAT6 ([1]; prodrug 2 h, IL-4 1 h): 500 nM
concentration giving significant inhibition of pSTAT6 ([1]; prodrug 2 h, IL-4 1 h): 100 nM
effect on cell viability at concentrations ≤1 µM (Beas-2B cells): did not affect viability
inhibition of IL-2 mediated STAT5 phosphorylation [3]: robust inhibition

C/C(=C\C(=O)N[C@H](C(=O)N1CCC[C@H]1C(=O)N(C)C1CCCCC1)C(C)(C)C)c1ccc(C(F)(F)P(=O)(OCOC(=O)C(C)(C)C)OCOC(=O)C(C)(C)C)cc1 [compound 32]
pSTAT6 inhibition potency (in words) [1]: high potency
cell viability (in words) (Beas-2B cells): nearly identical to that of 29
inhibition of IL-2 mediated STAT5 phosphorylation [3]: robust inhibition

CC(C)(C)C(=O)OCOP(=O)(OCOC(=O)C(C)(C)C)C(F)(F)c1ccc(/C=C/C(=O)N[C@H](C(=O)N2CCC[C@H]2C(=O)Nc2ccccc2)C(C)(C)C)cc1 [compound 30]
loss of pSTAT6 inhibition potency relative to 29 ([1]; IL-4): approximately 25 fold
cell viability (in words) (Beas-2B cells): the fraction of viable cells paralleled pSTAT6 inhibition
lowest concentration with potent inhibition of pAkt (pAkt in MDA-MB-468 cells): 100 nM
inhibition of IL-2 mediated STAT5 phosphorylation [3]: not an inhibitor of pSTAT5

CC(C)(C)C(=O)OCOP(=O)(OCOC(=O)C(C)(C)C)C(F)(F)c1ccc(/C=C/C(=O)N[C@H](C(=O)N2CCC[C@H]2C(=O)N(c2ccccc2)c2ccc(I)cc2)C(C)(C)C)cc1 [compound 17]
concentration giving significant inhibition of pSTAT6 [4]: ≥ 1 µM
inhibition of IL-4 stimulated pSTAT6 [5]: relatively weak
inhibition of CCL26 mRNA expression at 100 nM [2]: > 50%

C/C(=C\C(=O)N[C@H](C(=O)N1CCCC1/C=C/CCc1ccccc1)C(C)(C)C)c1ccc(OP(=O)(O)O)cc1 (stereo partly drawn) [compound 25]
IC50 (STAT6 (SH2 domain)): 500 nM

CC(C)(C)[C@H](NC(=O)/C=C/c1ccc(OP(=O)(O)O)cc1)C(=O)N1CCC[C@H]1C(=O)N(c1ccccc1)c1ccc(I)cc1 [18a]
IC50 (STAT6 (SH2 domain)): 40 nM

CN(C(=O)[C@@H]1CCCN1C(=O)[C@@H](NC(=O)/C=C/c1ccc(C(F)(F)P(=O)(OCOC(=O)C(C)(C)C)OCOC(=O)C(C)(C)C)cc1)C(C)(C)C)c1ccccc1 [compound 29]
concentration giving nearly complete inhibition of pSTAT6 ([1]; prodrug 2 h, IL-4 1 h): 100 nM
concentration giving significant inhibition of pSTAT6 ([1]; prodrug 2 h, IL-4 1 h): 50 nM
effect on cell viability at concentrations ≤1 µM (Beas-2B cells): did not affect viability
inhibition of pAkt at 5 µM (pAkt in MDA-MB-468 cells): mild inhibition
inhibition of IL-2 mediated STAT5 phosphorylation [3]: robust inhibition
